Reference: ChEMBL document CHEMBL1125799, “Gossypol and derivatives: a new class of aldose reductase inhibitors” (J Med Chem, 1991)

Columns and labels:
[1] = molecular target: T1, Aldo-keto reductase family 1 member B1 (Homo sapiens, UniProt P15121); assay: The compound was tested for inhibitory activity against Aldose reductase from human placenta
In short: (§1)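 Aldose reductase purified from human placenta, with NADP present throughout purification and storage, kept at –20 °C. Assay in 0.1 M sodium phosphate pH 7 with 10 mM D,L-glyceraldehyde substrate and 0.1 mM NADPH at 25 ± 1 °C. NADPH oxidation followed as A340 decrease. Initial rates corrected for the rate without aldehyde substrate. Ki derived from Dixon plots.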

[2] = molecular target: T1, Aldo-keto reductase family 1 member B1; assay: The compound was tested for inhibitory activity against aldose reductase from human placenta; in short: as §1

| Ki [1] [µM] | Ki [2] [µM] | Compound |
| --- | --- | --- |
| 4.3 | – | COc1c(-c2c(C)cc3c(C(C)C)c(O)c(O)c(CO)c3c2OC)c(C)cc2c(C(C)C)c(O)c(O)c(CO)c12 |
| 56 | – | COc1c(OC)c(C=O)c2c(OC)c(-c3c(C)cc4c(C(C)C)c(OC)c(OC)c(C=O)c4c3OC)c(C)cc2c1C(C)C |
| – | 0.15 | Cc1cc2c(C(C)C)c(O)c(O)c3c2c(c1-c1c(C)cc2c(C(C)C)c(O)c(O)c4c2c1OC4=O)OC3=O |
| 2.8 | – | COc1c(-c2c(C)cc3c(C(C)C)c(O)c(O)c(C#N)c3c2OC)c(C)cc2c(C(C)C)c(O)c(O)c(C#N)c12 |
| – | 0.31 | COc1c(-c2c(C)cc3c(C(C)C)c(O)c(O)c(C=O)c3c2OC)c(C)cc2c(C(C)C)c(O)c(O)c(C=O)c12 |
| – | 6.8 | CCC(=O)Oc1c(-c2c(C)cc3c(C(C)C)c(O)c(O)c(C#N)c3c2OC(=O)CC)c(C)cc2c(C(C)C)c(O)c(O)c(C#N)c12 |
| 2.5 | – | Cc1cc2c(C(C)C)c(O)c(O)c(C#N)c2c(OC(=O)C(C)(C)C)c1-c1c(C)cc2c(C(C)C)c(O)c(O)c(C#N)c2c1OC(=O)C(C)(C)C |
| 1.3 | – | C/C=C/C(=O)Oc1c(-c2c(C)cc3c(C(C)C)c(O)c(O)c(C#N)c3c2OC(=O)/C=C/C)c(C)cc2c(C(C)C)c(O)c(O)c(C#N)c12 |
| 9.7 | – | COc1c(OC)c(C=O)c2c(O)c(-c3c(C)cc4c(C(C)C)c(OC)c(OC)c(C=O)c4c3O)c(C)cc2c1C(C)C |
| – | 3.1 | CCCCCC(=O)Oc1c(-c2c(C)cc3c(C(C)C)c(O)c(O)c(C#N)c3c2OC(=O)CCCCC)c(C)cc2c(C(C)C)c(O)c(O)c(C#N)c12 |
| 7.8 | – | Cc1cc2c(C(C)C)c(O)c(O)c(/C=N/O)c2c(O)c1-c1c(C)cc2c(C(C)C)c(O)c(O)c(/C=N/O)c2c1O |
| 9.3 | – | Cc1cc2c(C(C)C)c(O)c(O)c3c2c(c1-c1c(C)cc2c(C(C)C)c(O)c(O)c4c2c1OC4=N)OC3=N |
| – | 7.3 | CC(=O)Oc1c(-c2c(C)cc3c(C(C)C)c(O)c(O)c(C#N)c3c2OC(C)=O)c(C)cc2c(C(C)C)c(O)c(O)c(C#N)c12 |
| – | 4.7 | CCCCC(=O)Oc1c(-c2c(C)cc3c(C(C)C)c(O)c(O)c(C#N)c3c2OC(=O)CCCC)c(C)cc2c(C(C)C)c(O)c(O)c(C#N)c12 |
| – | 5.3 | CCCC(=O)Oc1c(-c2c(C)cc3c(C(C)C)c(O)c(O)c(C#N)c3c2OC(=O)CCC)c(C)cc2c(C(C)C)c(O)c(O)c(C#N)c12 |

| Compound | Ki [1] [µM] | Ki [2] [µM] |
| --- | --- | --- |
| COc1c(OC)c2c3c(c(-c4c(C)cc5c(C(C)C)c(OC)c(OC)c6c5c4OC6=O)c(C)cc3c1C(C)C)OC2=O | – | 48 |
| COc1c(O)c(C=O)c2c(O)c(-c3c(C)cc4c(C(C)C)c(OC)c(O)c(C=O)c4c3O)c(C)cc2c1C(C)C [6,6'-METHOXYGOSSYPOL] | 1.5 | – |
| Cc1cc2c(C(C)C)c(O)c(O)c(C=O)c2c(O)c1-c1c(C)cc2c(C(C)C)c(O)c(O)c(C=O)c2c1O [GOSSYPOL] | 0.5 | – |
